ChEMBL document CHEMBL4373727, “Thienopyrimidinone Derivatives That Inhibit Bacterial tRNA (Guanine37-N1)-Methyltransferase (TrmD) by Restructuring the Active Site with a Tyrosine-Flipping Mechanism” (J Med Chem, 2019)
In brackets after ≈: the same amount, converted by molar mass. Activity calls are given as the source filed them. Unless noted, the rule behind the calls is not given here.

Experiments:
[1] = Selectivity ratio of Kd for full length Staphylococcus aureus tRNA (guanine(37)-N1)-methyltransferase expressed in Escherichia coli BL21 (DE3) to Kd for Pseudomonas aeruginosa tRNA (guanine(37)-N1)-methyltransferase (Leu5 to Asp25 residues) expressed in Escherichia coli BL21 (DE3) Rosetta T1R cells
[2] = molecular target: T1, tRNA (guanine-N(1)-)-methyltransferase (Staphylococcus aureus (strain NCTC 8325 / PS 47)) (UniProt Q2FZ43); test: Binding affinity to full length Staphylococcus aureus tRNA (guanine(37)-N1)-methyltransferase expressed in Escherichia coli BL21 (DE3) assessed as thermal stabilization of protein by measuring change in melting temperature at 0.1 mM by SYPRO orange based thermal shift assay
T1 sequence (whole entry): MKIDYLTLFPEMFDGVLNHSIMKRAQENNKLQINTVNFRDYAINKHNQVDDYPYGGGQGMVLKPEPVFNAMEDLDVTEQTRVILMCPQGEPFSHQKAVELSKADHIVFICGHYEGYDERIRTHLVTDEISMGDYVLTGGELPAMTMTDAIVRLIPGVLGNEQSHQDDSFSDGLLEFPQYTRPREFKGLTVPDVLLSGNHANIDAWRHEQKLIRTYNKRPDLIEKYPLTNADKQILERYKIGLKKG

Staphylococcus aureus = test: Bactericidal activity against methicillin-resistant Staphylococcus aureus ATCC 43300 assessed as reduction in CFU at 1 to 4 times MIC90 incubated for 24 hrs; format: functional; settings: ATCC 43300, 24 h, read-out: MBC99.9
Klebsiella pneumoniae = test: Bactericidal activity against Klebsiella pneumoniae ATCC 13883 assessed as reduction in CFU at 1 to 4 times MIC90 incubated for 24 hrs; format: functional, organism-based
[3] = molecular target: T2, tRNA (guanine-N(1)-)-methyltransferase (Pseudomonas aeruginosa (strain ATCC 15692 / DSM 22644 / CIP 104116 / JCM14847 / LMG 12228 / 1C / PRS 101 / PAO1)) (UniProt Q9HXQ1); test: Inhibition of Pseudomonas aeruginosa tRNA (guanine(37)-N1)-methyltransferase (Leu5 to Asp25 residues) expressed in Escherichia coli BL21 (DE3) Rosetta T1R cells assessed as reduction in S-adenosyl-L-homocysteine production preincubated for 30 mins followed by 1.5 to 15 uM of tRNALeu(CAG) substrate and SAM addition and measured after 60 mins by MTase-Glo assay
T2 sequence (whole entry): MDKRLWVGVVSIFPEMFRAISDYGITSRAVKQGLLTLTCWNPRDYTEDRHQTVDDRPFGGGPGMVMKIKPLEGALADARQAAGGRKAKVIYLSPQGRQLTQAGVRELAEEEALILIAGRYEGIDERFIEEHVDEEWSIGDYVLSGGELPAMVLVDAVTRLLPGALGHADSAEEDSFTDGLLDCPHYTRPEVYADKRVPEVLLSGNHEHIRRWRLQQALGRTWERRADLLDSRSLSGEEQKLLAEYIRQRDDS

Streptococcus pneumoniae [4] = test: Bactericidal activity against Streptococcus pneumoniae ATCC 49619 assessed as reduction in CFU at 1 to 4 times MIC90 incubated for 24 hrs; format: functional; settings: ATCC 49619, 24 h, read-out: MBC99.9
[5] = test system: Mycolicibacterium smegmatis; test: Bactericidal activity against Mycolicibacterium smegmatis MC2 155 assessed as reduction in CFU at 1 to 4 times MIC90 incubated for 24 hrs; format: functional; settings: MC2 155, 24 h, read-out: MBC99.9
Erythrocyte = test: Hemolytic activity in human RBC at 100 uM measured after 1 hr; format: ADME, cell-based
Summary of the method: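 Fresh human RBCs were PBS-washed and resuspended to OD600 24, then mixed 1:1 by volume with compound serially diluted in PBS. Incubated 1 h at 37 °C without shaking and centrifuged at 1000g for 15 min. Triton X-100 served as positive control. Run in triplicate.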

Streptococcus pneumoniae [6] = test: Antibacterial activity against Streptococcus pneumoniae ATCC 49619 incubated for 24 hrs by serial broth microdilution method; format: functional; settings: ATCC 49619, 24 h
Summary of the method: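 Cultured in MH medium plus 3% defibrinated sheep blood at 37 °C, 5% CO2. Log-phase inoculum ~5×10^5 cells/mL was exposed to serial compound dilutions for 24 h. MIC50/MIC90 are relative to drug-free controls. Two independent experiments in duplicate.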

Pseudomonas aeruginosa = test: Bactericidal activity against Pseudomonas aeruginosa PA14 assessed as reduction in CFU at 1 to 4 times MIC90 incubated for 24 hrs; format: functional, organism-based
Enterococcus faecalis = test: Bactericidal activity against Enterococcus faecalis ATCC 51299 assessed as reduction in CFU at 1 to 4 times MIC90 incubated for 24 hrs; format: functional, organism-based
Salmonella enteritidis = test: Bactericidal activity against Salmonella enteritidis ATCC 13076 assessed as reduction in CFU at 1 to 4 times MIC90 incubated for 24 hrs; format: functional; settings: Salmonella enterica subsp. enterica serovar Enteritidis
[7] = test system: Mycolicibacterium smegmatis; test: Antibacterial activity against Mycolicibacterium smegmatis MC2 155 incubated for 24 hrs by serial broth microdilution method; format: functional; settings: MC2 155, 24 h
Summary of the method: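 Growth read by OD600. MRSA in cation-adjusted Mueller–Hinton broth, M. smegmatis in complete 7H9. MIC50 and MIC90 are 50% and 90% growth inhibition versus drug-free controls. Two independent experiments, each in duplicate.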

Acinetobacter baumannii = test: Bactericidal activity against Acinetobacter baumannii ATCC 17961 assessed as reduction in CFU at 1 to 4 times MIC90 incubated for 24 hrs; format: functional; settings: ATCC 17961, 24 h, read-out: MBC99.9

SMILES | Ratio [1] | ΔTm [2] [°C] | MBC (Staphylococcus aureus) [µM] | MBC99.9 (Klebsiella pneumoniae) | inhibition [3] | MBC (Streptococcus pneumoniae [4]) [µM] | MBC [5] [µM] | Activity (Erythrocyte) | MIC50 (Streptococcus pneumoniae [6]) [µM] | MIC90 (Streptococcus pneumoniae [6]) [µM] | MBC99.9 (Pseudomonas aeruginosa) | MBC99.9 (Enterococcus faecalis) | MBC99.9 (Salmonella enteritidis) | MIC50 [7] [µM] | MBC (Acinetobacter baumannii) [µM]
NC1CCN(Cc2ccc(CNC(=O)c3csc4nc[nH]c(=O)c34)cc2)CC1 | 100 to 300 | 1 to 13 |  |  |  |  |  |  |  |  |  |  |  |  | 
CCCCCCCCNCc1ccc(CNC(=O)c2csc3nc[nH]c(=O)c23)cc1 |  |  | 54 (≈ 23 µg/mL) | inactive | Dose-dependent effect | > 100 | > 100 | Non-Toxic | 60 (≈ 25.6 µg/mL) | 73 (≈ 31.1 µg/mL) | inactive | inactive | inactive | 58 (≈ 24.7 µg/mL) | > 100
